Source: PubChem BioAssay (several laboratories)
This is a sample that favours compounds with a hit; in the whole collection about 4.6% have one here.
PfM18AAP inh: blocks P. falciparum M18 aspartyl aminopeptidase; recombinant PfM18AAP, H-Glu-NHMec fluorogenic cleavage; inhibition, % at 7.35 µM; 1.2% of 290,000 active;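 active means inhibition above the campaign mean inhibition over all tested compounds plus 3 SD, cut at about 28% in these data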;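 further: 0% = plate median of test compound wells and 100% = 2 mM ZnCl2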
Rtt109 HAT inh: inhibitors of Candida albicans Rtt109/Vps75 histone acetyltransferase; inhibition, % at 34.9 µM; purified Rtt109/Vps75, ThioGlo CoA-SH fluorescence, 4 h; 0.16% of 330,000 active; AID 540336;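 active means inhibition of at least 50% in every replicate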
HDAC3 inh: inhibitors of human histone deacetylase 3; recombinant HDAC3, fluorogenic peptide/trypsin coupled, fluorescence; 0.15% of 320,000 active; AID 2718; inhibition, % at 8.3 µM; in the data active means inhibition above about 26%, passing the limit was not always enough
Target sequence (O15379 whole entry, looked up): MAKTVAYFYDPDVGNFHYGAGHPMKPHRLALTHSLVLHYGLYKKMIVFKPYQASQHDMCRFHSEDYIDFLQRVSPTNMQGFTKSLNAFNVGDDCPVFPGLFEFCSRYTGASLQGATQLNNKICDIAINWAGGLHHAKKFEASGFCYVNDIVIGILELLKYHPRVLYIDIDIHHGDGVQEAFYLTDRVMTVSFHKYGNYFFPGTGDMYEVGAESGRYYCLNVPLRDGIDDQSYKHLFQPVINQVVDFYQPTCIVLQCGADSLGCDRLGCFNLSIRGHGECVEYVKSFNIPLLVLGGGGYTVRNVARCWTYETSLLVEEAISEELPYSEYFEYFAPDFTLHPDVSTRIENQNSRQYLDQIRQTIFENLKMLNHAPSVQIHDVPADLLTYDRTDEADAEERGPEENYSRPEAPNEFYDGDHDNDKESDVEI
FAS TE block: inhibitors of human fatty acid synthase thioesterase domain | P49327 | recombinant FAS-TE, OMFH fluorogenic substrate, fluorescence endpoint | 0.67% of 360,000 active | inhibition, % at 15 µM;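 active means compounds whose normalised, plate-corrected inhibition of enzyme fluorescence in the single-dose primary screen is 50% or more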;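 further: 0% = DMSO with enzyme and 100% = substrate without enzyme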
ALR H2O2 inh: human ALR oxidase inhibition via reduced H2O2; P55789; purified ALR, DTT oxidation, H2O2 HRP-luminol luminescence; inhibition, % (concentration not given with the values); 3.8% of 290,000 active;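 active means mean replicate inhibition above about 79%, with every replicate also reaching it, limit read from the data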
Target sequence (P55789 whole entry, looked up): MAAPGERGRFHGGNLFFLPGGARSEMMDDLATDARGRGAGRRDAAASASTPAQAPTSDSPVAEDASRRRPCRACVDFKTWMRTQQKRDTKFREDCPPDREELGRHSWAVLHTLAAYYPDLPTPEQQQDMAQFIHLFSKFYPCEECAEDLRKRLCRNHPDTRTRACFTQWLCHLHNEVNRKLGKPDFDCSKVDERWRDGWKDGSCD
UCH37 DUB inh: human UCH37 deubiquitinating enzyme inhibition; inhibition, % (concentration not given with the values); 0.33% of 330,000 active; Q9Y5K5; purified proteasome/UCH37, Ub-AMC cleavage fluorescence;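 active means mean inhibition over replicate wells above about 20%, limit read from the data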;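 further: 0% = compound-free wells with enzyme and 100% = wells lacking proteasome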
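Material: human UCH37 enzyme supplied as purified proteasome complex / Amount: 0.15 nM proteasome as dispensed / Buffer or medium: pH 7.4 Tris-HCl (50 mM) with ovalbumin, ATP-MgCl2, DTT / Times: preincubation 30 min, reaction 25 min, room temperature / Technique: AMC fluorescence from Ub-AMC cleavage, excitation 355 nm, emission 460 nm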
* hit, by the source's call; ? = inconclusive; / = not tested or not shown.

SMILES	PfM18AAP inh	Rtt109 HAT inh	HDAC3 inh	FAS TE block	ALR H2O2 inh	UCH37 DUB inh
COc1cc(C=NN(C)c2ccccc2)cc(Cl)c1O	/	/	/	/	/	6.1
CC(C)c1ccc(/C=C2\CC/C(=C\C=N\N(C)C)C2=O)cc1	-4.0	4.0	15.0	-3.8	96.3*	/
CCOC(=O)c1ccc(NC(=O)CN2C(=O)CN(C(C)=O)C2=S)cc1	-10.8	8.2	-0.5	-15.1	99.4*	1.1
CCCNC(=O)C1CCN(S(=O)(=O)c2cccs2)CC1	2.0	1.4	-3.2	-3.9	/	3.8
Cc1ccc(NC(=O)CSC(N)=O)cc1Cl	5.8	?	13.4	-236.0	99.5*	2.2
S=C(NCCc1ccccc1)Nc1ccc(N2CCCCC2)cc1	11.2	-3.0	1.5	-2.2	46.0	1.6
C=CC[C@@H](CC(=O)N(CCO)Cc1ccccc1)C(=O)N[C@@H](COC(=O)[C@@H](CC=C)Cc1ccc(F)cc1)Cc1c[nH]c2ccccc12	/	-2.6	39.5*	23.7	1.2	0.8
O=C(COC(=O)c1cc(-c2ccc(Cl)s2)nc2ccccc12)NCc1ccco1	6.1	-0.4	-9.0	0.6	91.8*	-91.8
CCCCc1c(O)nc(SCC(=O)O)[nH]c1=O	7.0	0.2	2.5	-6.3	5.3	3.2
Cc1cccc(C(=O)NCC(c2ccco2)N2CCc3ccccc32)c1 (centres undefined)	/	3.3	-2.2	14.3	48.8	4.7
COc1ccc(CNc2ccccc2)cc1Br	4.3	-0.4	3.3	14.5	82.9*	2.3
C=CCn1c(CNc2ccc(C)cc2)nnc1SCC(=O)NN=Cc1ccc(O)cc1O	/	/	/	/	/	10.3
COc1ccc(OCC(=O)Nc2nc3ccc(NC(C)=O)cc3s2)cc1	-5.1	-4.5	3.9	-2.6	-2.8	2.2
CN(C)c1ccc(/C=C(\NC(=O)c2ccccc2)C(=O)NCCCN2CCOCC2)cc1	9.8	7.1	-2.3	-6.0	98.4*	9.0
O=C(Nc1ccc(F)c(Cl)c1)C1Cc2c(-c3cccc(F)c3)ccnc2O1 (centres undefined)	/	/	/	39.6	/	/
CC(=O)C1=C(O)C(=O)N(c2ccc(Br)cn2)C1c1cccc([N+](=O)[O-])c1 (centres undefined)	2.0	11.5	1.4	3.6	89.1*	11.7
Cc1cc(=O)[nH]c(NN=Cc2sccc2C)n1	/	/	/	/	/	9.8
O=C(NN=Cc1ccc(-c2ccccc2[N+](=O)[O-])o1)c1cncc(Br)c1	/	/	/	/	/	7.7
O=C(C1CCCN(Cc2ccc(Br)cc2)C1)N1CCCCC1 (centres undefined)	-10.2	-1.0	6.4	-5.4	89.5*	3.6
Cc1ccsc1C=NNc1cn[nH]c(=O)c1Cl	/	/	/	/	/	8.6
Cc1ccc(N=Nc2ccc(O)c(C=NNC(=O)c3ccc(N)cc3)c2)cc1C	/	/	/	/	/	8.6
CCOC(=O)C1=C(C)NC2=C(C(=O)CCC2)C1c1ccc(N(C)C)cc1 (centres undefined)	0.9	-4.0	-4.2	-4.9	73.6	-1.1
CCOc1cc(/C=C2\NC(=O)NC2=O)cc([N+](=O)[O-])c1O	11.8	0.7	/	-1.8	88.3*	21.0*
O=C(Nc1ccc(F)cc1)C1=CC(=O)N2CCN=C2S1	29.3*	/	10.4	/	30.1	/
C=C(C)Cn1c(SCC(=O)NN=Cc2cccc(O)c2)nc2ccccc2c1=O	/	/	/	/	/	2.1
SMILES	PfM18AAP inh	Rtt109 HAT inh	HDAC3 inh	FAS TE block	ALR H2O2 inh	UCH37 DUB inh
COc1cc(/C=C2/C(=O)NN(c3ccc(Cl)cc3)C2=O)cc(OC)c1O	19.1	2.8	-2.0	-3.9	18.7	6.0
CC(C)c1nc2ccc(Br)cn2c1NC1CCCC1	7.8	-2.6	-2.2	-5.3	98.8*	-1.0
COc1ccc(-c2noc(CN(C)S(=O)(=O)c3ccccc3)n2)cc1OC	2.1	-3.2	-5.6	5.8	96.6*	-0.1
CCC(O)(CC)C(=O)NN=Cc1cc(Br)cc(Br)c1O	/	/	/	/	/	-21.7
CCCOC(=O)C1=C(C)N(C)C(=O)NC1c1cc2c(cc1[N+](=O)[O-])OCO2 (centres undefined)	8.8	-3.1	6.5	1.4	11.8	-27.0
CN1C(=O)Cc2cc(S(=O)(=O)Nc3ccc(Cl)cc3)ccc21	29.2*	7.4	-14.3	0.9	6.9	0.9
N#CC(=NNc1ccccc1)C(=N)N1CCCCC1	/	/	/	/	/	14.4
O=C(/C=C\Nc1ccc2c(c1)OCO2)c1cccs1	-6.5	2.0	-2.1	10.3	96.1*	1.3
CON=Cc1cccn1-c1nccc(OC)c1C#N	/	/	/	/	/	-2.0
CCc1ccc(-c2nc(CS(=O)CC(=O)NCc3cccnc3)c(C)o2)cc1 (centres undefined)	-8.9	-14.3	-1.8	-1.6	99.0*	0.3
CCN1C(c2ccccc2)=C(c2ccccc2)S/C1=C\C=C1/SC(=S)N(C)C1=O	-2.4	-2.4	-0.2	15.1	-5.5	5.6
CC1(C)Oc2ccc(C(=O)NN=Cc3ccc(O)cc3)cc2NC1=O	/	/	/	/	/	1.7
Cc1cc(C(C#N)c2ccc(Cl)cc2)c(Cl)cc1NC(=O)c1cc(I)cc(I)c1O (centres undefined)	/	16.8	2.5	57.2*	-4.2	-0.3
CCN(C(=O)CON=Cc1ccc(OC)cc1OC)c1c(N)n(Cc2ccccc2)c(=O)[nH]c1=O	/	/	/	/	/	2.4
COc1ccc(/C=N/NC(=O)c2[nH]c3ccc(C)cc3c2-c2ccccc2)c(C(=O)O)c1OC	8.3	1.8	-13.0	-2.5	98.7*	/
O=C(COc1cccc2cccnc12)NN=Cc1ccc(O)cc1	/	/	/	/	/	2.2
Cc1ccc(/C=N/NC(=O)CSc2nc3ccccc3n2C)s1	3.1	0.5	3.4	-2.1	88.6*	/
COc1ccc(N2CCN(CC(=O)NCc3ccc(Cl)cc3)CC2)cc1	-9.5	1.4	2.5	1.9	88.6*	3.3
CCCc1nnc(SCC(=O)Nc2ccc(OCC)cc2)n1N	-0.8	5.0	-5.9	-4.6	98.4*	-7.2
CC(=O)C(=NNc1ccccc1Cl)Sc1nnc(-c2ccccc2)n1-c1ccccc1	/	/	/	/	/	3.3
CN(C)c1cccc2c(/C=N/O)ccc(N(C)C)c12	9.6	0.0	6.1	1.5	89.4*	/
CN(C)c1ccc(/C(=N\O)c2ccccc2)cc1	-2.2	6.3	8.5	-11.9	94.5*	/
CC(=O)Nc1nnc(CCS(=O)(=O)c2ccc(C)c(C)c2)s1	-9.5	58.8*	-2.5	-10.3	/	3.1
Oc1c(C(c2cccc(F)c2)N2CCN(Cc3ccccc3)CC2)sc2ncnn12 (centres undefined)	28.0	4.7	6.7	-51.7	-6.7	3.5
Oc1ccc(N=Nc2ccc3c(c2)OCCO3)c(O)c1	15.8	1.5	1.1	7.1	/	3.4
C/C(C=NNC(=O)CSc1nc(C)cc(C)n1)=C\c1ccccc1	/	/	/	/	/	3.5
CCc1ccc2c(c1)[C@H]1OCC[C@H]1[C@@H](c1cccs1)N2	4.0	1.5	-2.6	3.1	97.3*	5.9
C=CCC[C@@H](Cc1ccc(F)cc1)C(=O)OC[C@@H](Cc1c[nH]c2ccccc12)NC(=O)[C@H](CC=C)CC(=O)N(CCO)Cc1ccccc1	/	4.0	50.6*	18.5	3.8	2.2
